To fix the notation:
B1: tRNA (parent)
chain: GUUCCGUUGGCGUAAUGGUAACGCGUCUCCCUCCUAAGGAGAAGACUGCGGGUUCGAGUCCCGUACGGAACG

Variants at the floor of the assay were thinned out.

In this series the parent is B1. Description: yeast fitness relative to wild type (ratio to wild type); higher = fitter; tRNA-Arg(CCU), competitive growth, 37 C, YPD. In outline:
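For this measurement, the tRNA-Arg(CCU) gene was varied by chemical synthesis at a 3% per-site mutation rate across 69 sites, and each variant was placed at the native genomic locus in Saccharomyces cerevisiae. The pooled strains went through a 24-hour competition in YPD at 37°C in six parallel replicates, with amplicons from start and end populations read by 100-nucleotide paired-end sequencing. Darwinian fitness relative to wild type followed from the change in each genotype's frequency. Genotypes needed ≥ 100 starting reads, and estimates < 0.5 were set to 0.5.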
As for U3A A14U A42U C55A, the yeast fitness was not above 0.5. To U3A A15G U19A U32C G41A G50A belongs not above 0.5.

On to U3A C4U U7A C24U A70U, for which the yeast fitness was not above 0.5. In the case of U3A C4U U7A C24U A70G, the yeast fitness was not above 0.5.

For U3A C27A A69U, the yeast fitness came out at 0.627. For the variant U3A A15G U28C C60A, the yeast fitness worked out at 0.522.

On to U2G G12C C49U C66U, for which the yeast fitness was not above 0.5. Consider U3A A14U C60U C62U A70G, for which the yeast fitness turned out to be 0.651.

For the variant U2G G12A U35C, the yeast fitness was not above 0.5. Regarding U3A C5U C22G C34G A37G A65G, the yeast fitness is not above 0.5. Next, U3A C46G A70C: 0.715. As for U3A C27G C31U C33U A42C C66U A70C, the yeast fitness is not above 0.5. Take U3A A20C A21G: the yeast fitness was found to be 0.679. Next, U3A C30U U59A A69C: not above 0.5; U2G U19A A21G C31U A65U G67C: not above 0.5.

For U3A A40C C62U, the yeast fitness came to 0.548. To U3A C29U belongs 0.85; to U3A C29A, 0.653. On to U3A C4U G25C, for which the yeast fitness is not above 0.5. With U2G G38C, the yeast fitness worked out at 0.606. Next, U3A G6A G12A A20G C22G U26A G48C G68U: not above 0.5; U2G G63A: 0.876. Next, U2G C34G G39C G41C G67C: not above 0.5; U2G C33U G58C A70U: 0.581. As to U3A A42U A43G G48C U53A A69C, the yeast fitness is not above 0.5. To U2G G52C C61G belongs not above 0.5; to U3A C46U G48A C55U U59A, not above 0.5. As to U3A C11G U28A G41C G58C, the yeast fitness was not above 0.5.

For U3A C27A C30G G39A, the yeast fitness is not above 0.5. To U2G G52A belongs 0.774; to U3A C5U C31G A57G, not above 0.5; to U3A C4U C61G G63C, not above 0.5. In the case of U3A C24A C34U U54G, the yeast fitness is not above 0.5.

With U3A A20G C55G C61U, the yeast fitness is not above 0.5. To U3A A40C U47A belongs 0.647. Regarding U2G G25A U53A G63A, the yeast fitness is 0.563. Turning to U3A A42G G52C A57G, the yeast fitness is not above 0.5. As for U3A C24U U32C, the yeast fitness stood at 0.513.

Consider U3A A15U G48A A57G C61A, for which the yeast fitness is not above 0.5. To U3A C24G C31U G52C belongs not above 0.5. Next, U3A C4G A43G U47C: not above 0.5; U3A C22G C27G U59C C62U G68U: not above 0.5; U3A A20U A42C C55G: not above 0.5. Next, U3A C30G: 0.598; U3A C30A: 0.834; U3A A14C A20C U28A C29G U32C G39A A70C: not above 0.5. In the case of U3A C24G C60G, the yeast fitness was 0.645. Next, U3A C27G A43C: not above 0.5. To U3A C31U A57U belongs 0.598. Regarding U2G U16G C27A A36C A70C, the yeast fitness was not above 0.5. U2G G9C A20G A42C C46G C49U: the yeast fitness worked out at 0.602. Consider U3A C11G A14C C24G C62U A65G, for which the yeast fitness stood at 0.595. Next, U2G U13A C22U C61U C66U: not above 0.5; U2G C33G C61A: not above 0.5; U2G C66U: 0.858. To U3A A14C belongs 0.567; to U3A C31U A70U, 0.688.

On to U3A C5G U13G C46G C62G A70U, for which the yeast fitness was not above 0.5.

On to U2G U35G A45G C49G U59C C60U A69C, for which the yeast fitness stood at 0.618. Take U3A C4U C5U G48C C49A G67C A70U: the yeast fitness was 0.663. To U2G G18C G23U U64A belongs 0.606; to U2G G6A C27G U54C C62U, not above 0.5; to U2G G9C A15G, not above 0.5. Next, U2G C49U C62U: 0.565; U3A C11A A69C: not above 0.5; U3A A36U: 0.681. As to U3A A14C A37C U47A, the yeast fitness is not above 0.5. For U3A C30G A45G C46G G52C G68C, the yeast fitness is not above 0.5. Turning to U3A C5A G6C A15G U16A C49G, the yeast fitness was not above 0.5. In the case of U3A C24G A57U, the yeast fitness is not above 0.5. Next, U2G U3A C5U U7C U8C A20C U35C A37U A57C: not above 0.5; U3A A14C A21C G41A G44C U47C C49U G56A: not above 0.5; U3A C4A A21U G56C G58A: not above 0.5. To U3A C31U A40C belongs 0.566.

For the variant U3A C4A U8C C29G A37C, the yeast fitness came to 0.581.

Turning to U3A A42U, the yeast fitness stood at 0.846. Next, U3A C4A U8C C29G A37C C62U A70U: not above 0.5; U3A C22U G39A C66U: 0.576. To U3A C4A A21U belongs not above 0.5. For the variant U2G C46A C66U, the yeast fitness amounted to 0.584.

For the variant U3A C46A G67U, the yeast fitness came out at 0.603. As for U3A C4G G9A C11G A45U, the yeast fitness was not above 0.5. Regarding U3A C5G C11U C24A C30U A70G, the yeast fitness was not above 0.5. Take U2G G9A A36G A57G C60U: the yeast fitness is 0.672. For U3A C11G, the yeast fitness was 0.643. To U3A C11A belongs 0.607; to U2G C46U, 1.01; to U2G C46G, 0.864. To U3A C4U C5U belongs 0.594; to U2G G9C G12A A42C C46A G68C, not above 0.5; to U3A C46G C49U G56C, 0.734. For the variant U3A A21C G25U A43C C61G C62U, the yeast fitness was not above 0.5. As to U3A A21G C34G A40G C60G C62G, the yeast fitness is not above 0.5. As for U2G G25C U28G A42C C61U, the yeast fitness was not above 0.5.

With U3A A14U G41C G67C, the yeast fitness was not above 0.5.

On to U2G C46G G52A, for which the yeast fitness is not above 0.5.

For U3A C31U U35G C62U, the yeast fitness was not above 0.5. To U3A C49U A69U belongs 0.759; to U2G G25A, 0.986. As to U3A A65C A70C, the yeast fitness was 0.679. For U2G U32C A40G, the yeast fitness was not above 0.5. To U3A A21G A65C belongs 0.64. Turning to U3A C11G G41C G58C, the yeast fitness was 0.733. U3A A15C U35A G52C C55A: the yeast fitness is not above 0.5. Regarding U2G G44C C55G, the yeast fitness was not above 0.5. To U3A A37C C60A A70G belongs not above 0.5; to U2G G12C, 0.757. Consider U3A C11G A14C C62U G67C, for which the yeast fitness is not above 0.5. For U3A A20U C31G, the yeast fitness came to 0.535. To U3A C24G C29A G50C A57C belongs not above 0.5; to U2G G9A, 1.01.

For the variant U3A A14C C24G C33G, the yeast fitness was not above 0.5. To U2G U26C G56A belongs 0.547. To U2G U3C G10C A69C belongs not above 0.5; to U2G G18A C29G C31G G52A, not above 0.5.

Turning to U2G G9A A69U, the yeast fitness came out at 0.577. With U3A C4U G25C G63C, the yeast fitness is not above 0.5. Next, U3A C27U G67U: 0.606; U3A A43U C66U: 0.635.

For U2G C62G C66U, the yeast fitness was not above 0.5. Regarding U2G C49U, the yeast fitness is 0.957. To U2G G10C A40G A57G belongs not above 0.5.

As for U2G U19G, the yeast fitness was found to be 1.24. For U2G U13A C60U, the yeast fitness worked out at 0.816. To U2G G51A G58C belongs 0.562. U3A C49G: the yeast fitness is 0.792.

Turning to U3A C49A, the yeast fitness turned out to be 0.609. Turning to U3A C49U, the yeast fitness was found to be 0.954. As for U2G G18A C29G C31G, the yeast fitness is not above 0.5. To U3A C11G G12A C22U belongs not above 0.5. Next, U3A G6A G25C A43C: 0.614; U2G U3C A21C: not above 0.5; U3A A42C A65U C66U G67C: 0.569. Turning to U2G U3A, the yeast fitness turned out to be 0.736.

As for U3A A40C C60U C62G, the yeast fitness was not above 0.5.

Turning to U3A C27U, the yeast fitness is 0.853. Take U2G C33U A65C: the yeast fitness is not above 0.5. To U3A C24U U53A belongs 0.548. Turning to U3A C31G A40U G41U, the yeast fitness was not above 0.5.

Turning to U3A G6C C31A U47G C62A, the yeast fitness was not above 0.5.

Turning to U3A A69U, the yeast fitness is 0.999. To U3A A40U belongs 0.841. For the variant U3A C27U A37U A69C, the yeast fitness is not above 0.5. To U2G G48A G58C A65U G67C belongs not above 0.5. Consider U2G G50C U59A, for which the yeast fitness was determined as 0.547. Next, U3A C5G U13G G39C A70C: not above 0.5; U3A A37C C61A: not above 0.5. Next, U2G G12A U13A G25C U28A C33A G63C U64C C66U: not above 0.5; U3A C4G C62U A70C: 0.754; U3A C60A: 0.677. U3A C5A G6C C11U A15G U16A U26G C60G C61U: the yeast fitness is not above 0.5.

Regarding U2G G9C A65C, the yeast fitness came out at 0.548.

In the case of U3A C5G C24A C30U A70G, the yeast fitness was not above 0.5. Turning to U3A C5A G17A C22U C66U, the yeast fitness was determined as 0.531.

U3A C4U U8A G10A A21G C49G A57G G67U: the yeast fitness amounted to 0.655. In the case of U3A C30G C55U A70U, the yeast fitness is not above 0.5. As to U2G U7C C55U C62G C66A, the yeast fitness was not above 0.5.

For the variant U2G G18C G23U C27U U64A, the yeast fitness was not above 0.5. To U3A C30U G67A belongs 0.553; to U2G G10C, 0.527.

For U3A C11G C31G A65G, the yeast fitness is not above 0.5. As for U2G U13C A21G U35A C55U A70G, the yeast fitness was not above 0.5.

In the case of U2G C46A G56C, the yeast fitness was not above 0.5. As to U3A C22G C29U G63A, the yeast fitness was not above 0.5. Next, U2G U7G U26A C49U A65U: not above 0.5. With U2G C62G, the yeast fitness was 0.632.

Turning to U3A C4G G6A U26G C66U, the yeast fitness is not above 0.5.

(Values after the RNAGym collection of RNA variant scans (doi:10.1126/science.aae0568).)
